High-throughput results deposited in PubChem BioAssay by Sanford-Burnham Center for Chemical Genomics.
Only some compounds are listed: those with a hit (about 1.8% of all), similar ones and a draw of the others.
SUMO1 PPI mod: SUMO1-SIM interaction modulation. inhibition, % at 20 µM. P63165. SUMO1 binding to a labelled peptide, TR-FRET, 1 h. AID 602429. 360,000 compounds, 0.33% hits; in the data active = inhibition above about 37%
LMPTP block: blocks human LMPTP phosphatase; P24666; recombinant LMPTP-A, OMFP fluorogenic substrate, fluorescence intensity; inhibition, % at 20 µM; 360,000 compounds, 0.22% hits;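 active = compounds that cut the enzyme signal by at least half of the control window in the single-dose screen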;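 note: plate controls were DMSO wells with enzyme plus substrate for no effect and substrate without enzyme for full effect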
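Assay system: LMPTP-A enzyme. Input: 0.625 nM LMPTP-A final. Probe or stimulus: 400 µM OMFP. Compound dosing: single 20 µM dose. Schedule: 50 min dark incubation at room temperature. Detection: fluorescence intensity of OMFP turnover product. Read-out: percent inhibition versus substrate-only and uninhibited controls. Benchmarks: no-enzyme low control, uninhibited high control.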
Scp-1 inhibitor: blocks human Scp-1 phosphatase activity; Q9GZU7; 340,000 compounds, 0.88% hits; Recombinant Scp1, phosphopeptide, malachite green phosphate absorbance; inhibition, % at 20 µM;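 active = inhibition above about 50% at 20 µM, limit read from the data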;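 note: plate controls were DMSO wells with enzyme for no effect and wells lacking enzyme for full effect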
Target sequence (Q9GZU7 76-261 limits assumed): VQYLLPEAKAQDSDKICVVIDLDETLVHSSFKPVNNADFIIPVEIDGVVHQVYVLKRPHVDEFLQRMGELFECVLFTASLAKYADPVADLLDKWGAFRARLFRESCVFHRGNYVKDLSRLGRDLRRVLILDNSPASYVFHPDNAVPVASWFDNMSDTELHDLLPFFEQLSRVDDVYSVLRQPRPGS
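Material: truncated SCP-1 phosphatase (76-261aa) / Buffer or medium: 50 mM Tris acetate pH 5.5, 0.005% Tween-20, 10 mM MgCl2 / Compound dosing: one concentration, 20 µM, with 1.0% DMSO / Incubation: 45 min room-temperature reaction, 5 min colour, 30 min stabiliser / Detection: colorimetric free-phosphate detection, absorbance 630 nm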
STEP block: blocks human striatal-enriched tyrosine phosphatase; recombinant STEP, OMFP fluorogenic substrate, fluorescence; P54829; inhibition, % at 20 µM; 360,000 compounds, 0.25% hits; AID 588621;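 active = inhibition at 20 µM, scaled per plate between control wells, above about 37%, limit read from the data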;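 note: 0% = DMSO with enzyme and substrate and 100% = substrate only without enzyme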
Target sequence (P54829 whole entry, looked up): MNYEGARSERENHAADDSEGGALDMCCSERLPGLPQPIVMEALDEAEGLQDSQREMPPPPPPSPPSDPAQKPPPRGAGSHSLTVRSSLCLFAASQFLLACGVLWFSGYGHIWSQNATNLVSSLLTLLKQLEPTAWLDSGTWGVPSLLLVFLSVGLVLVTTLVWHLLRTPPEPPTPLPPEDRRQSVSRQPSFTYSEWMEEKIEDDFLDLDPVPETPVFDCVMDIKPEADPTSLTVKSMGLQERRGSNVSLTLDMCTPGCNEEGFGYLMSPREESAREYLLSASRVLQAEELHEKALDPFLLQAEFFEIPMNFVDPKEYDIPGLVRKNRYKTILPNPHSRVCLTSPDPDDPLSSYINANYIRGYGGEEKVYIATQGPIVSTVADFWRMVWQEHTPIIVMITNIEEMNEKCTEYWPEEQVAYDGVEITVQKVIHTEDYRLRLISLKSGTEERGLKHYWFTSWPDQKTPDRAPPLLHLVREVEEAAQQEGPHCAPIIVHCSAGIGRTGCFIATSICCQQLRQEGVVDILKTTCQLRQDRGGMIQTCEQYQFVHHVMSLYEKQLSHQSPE
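System: STEP phosphatase, cell-free reaction; Buffer or medium: Bis-Tris pH 6.0 buffer with DTT, detergent; Incubation: 20 min at room temperature, dark; Measured by: fluorescence, 480/540 nm.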
DNMT1 block: inhibitors of human DNMT1; P26358; DNMT1 molecular beacon, Hinp1I cleavage, fluorescence; inhibition (reported as % activation of signal), % at 10 µM; 360,000 compounds, 0.83% hits; in the data active = inhibition above about 50%
HKDC1 inh: inhibitors of human hexokinase HKDC1; 340,000 compounds, 0.16% hits; AID 493160; recombinant HKDC1, G6PDH/diaphorase resazurin coupled fluorescence; inhibition, % at 20 µM;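 active = inhibition above about 35% when tested at 20 µM, limit read from the data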;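 note: plate controls were DMSO wells with enzyme for no effect and DMSO wells lacking enzyme for full effect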
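test system = in-house recombinant HK5 (HKDC1) enzyme | amount = HKDC1 at 5 µg/mL | control set = DMSO-enzyme wells negative, buffer-substituted wells positive | compound = one dose of 20 µM, 1% DMSO | schedule = reaction time 90 min, room temperature, protected from light | technique = resorufin fluorescence at 613 nm | reagent = glucose with 1 mM ATP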
Active calls of the source: *.

Results for O=C(Nc1ccc(-c2nc3ccc(NC(=O)c4cccs4)cc3[nH]2)cc1)c1cccs1 ?
SUMO1 PPI mod: 82.1*; LMPTP block: 6.7; Scp-1 inhibitor: 11.2; STEP block: 41.6*; DNMT1 block: 14.5; HKDC1 inh: 12.5

How did COc1ccc(-c2cc(=O)oc3cc(OCC(=O)Nc4ccccn4)ccc23)cc1 do in these assays?
SUMO1 PPI mod: 43.4*; LMPTP block: 5.5; Scp-1 inhibitor: -8.6; STEP block: -0.3; DNMT1 block: -3.8; HKDC1 inh: 3.6

What do the screens show for `COC(=O)c1cc(C(=O)Nc2nnc(CC(C)C)s2)cc([N+](=O)[O-])c1`?
SUMO1 PPI mod: -14.2; LMPTP block: 1.2; Scp-1 inhibitor: -1.7; STEP block: 0.9; DNMT1 block: 3.6; HKDC1 inh: -4.5

What do the screens show for `CC(=O)Nc1ccc(CNc2nc(NCC3CC3)nc3ccsc23)cc1`?
SUMO1 PPI mod: 1.5; LMPTP block: 59.6*; STEP block: 3.7; DNMT1 block: -0.3

How did Fc1ccccc1-c1nc(NC2CCCC2)c2ccccc2n1 do in these assays?
SUMO1 PPI mod: 0.3; LMPTP block: 69.6*; Scp-1 inhibitor: -1.6; STEP block: -1.9; DNMT1 block: 1.1; HKDC1 inh: -2.0

How did O=C(COC(=O)c1ccccc1)Nc1ncc([N+](=O)[O-])s1 do in these assays?
SUMO1 PPI mod: 58.0*; LMPTP block: 65.2*; Scp-1 inhibitor: 82.7*; STEP block: 10.6; DNMT1 block: 92.8*; HKDC1 inh: 30.8

Results for Nc1sc2c(c1C(=O)NC1CC1)CCCC2 ?
SUMO1 PPI mod: 2.8; LMPTP block: 2.0; Scp-1 inhibitor: -3.6; STEP block: 7.5; DNMT1 block: -8.0; HKDC1 inh: 9.6

How did Cc1noc(C)c1COc1ccc(C(=O)OCC(=O)OC(C)(C)C)cc1 do in these assays?
SUMO1 PPI mod: -3.4; LMPTP block: 0.2; Scp-1 inhibitor: -1.3; STEP block: -1.3; DNMT1 block: 10.1; HKDC1 inh: 13.1

Results for C#CCOCCOCCOCCNc1nc(N2CCN(C(=O)CCCCCCCCCCNC(=O)[C@H](CO)n3cc(CCCSC)nn3)CC2)nc(N2CCN(C(=O)CCCCCCCCCCNC(=O)[C@H](CCCN=C(N)N)n3cc(C[C@@H](C)CC)nn3)CC2)n1 ?
SUMO1 PPI mod: 89.9*; LMPTP block: 16.8; Scp-1 inhibitor: 62.7*; STEP block: 18.6; DNMT1 block: -105.4; HKDC1 inh: 8.6

How did N=C1CCC(=N)c2c1c(O)c1ccccc1c2O do in these assays?
SUMO1 PPI mod: 44.4*; LMPTP block: 31.2; Scp-1 inhibitor: 41.8; STEP block: 6.2; DNMT1 block: 75.6*; HKDC1 inh: 25.7

Results for Cc1cccc(OCC(=O)Nc2ccc(C(=O)Nc3ccccc3C(=O)O)cc2)c1 ?
SUMO1 PPI mod: 25.6; LMPTP block: -0.1; STEP block: -2.5; DNMT1 block: -1.2

Results for Cc1cc(CN2CCN(CC(=O)Nc3cc(Cl)ccc3-n3cncn3)CC2)no1 ?
SUMO1 PPI mod: -1.8; LMPTP block: -1.5; Scp-1 inhibitor: 3.9; STEP block: -0.5; DNMT1 block: 4.0; HKDC1 inh: -6.0

How did COc1ccc(CNC(=O)C2CCCN(S(=O)(=O)c3ccccc3)C2)cc1 (centres undefined) do in these assays?
SUMO1 PPI mod: 3.8; LMPTP block: 0.8; Scp-1 inhibitor: -10.7; STEP block: 1.6; DNMT1 block: 0.8; HKDC1 inh: -8.7

What do the screens show for `Cc1cc(=O)n2c3c(c4c(cc13)c(CN(C)C)cc(=O)n4C)OC2`?
SUMO1 PPI mod: -1.3; LMPTP block: -0.3; Scp-1 inhibitor: -7.6; STEP block: -0.4; DNMT1 block: 20.3; HKDC1 inh: 26.8

How did COC(=O)CCCn1cc(CN2CC(N3CCN(Cc4cccc(C)c4)CC3)CS2(=O)=O)nn1 (centres undefined) do in these assays?
SUMO1 PPI mod: 17.0; LMPTP block: 0.3

How did Cc1cc(C(C)(C)C)cc(C)c1S(=O)(=O)N1CCN(C(=O)c2cc([N+](=O)[O-])c[nH]c2=O)CC1 do in these assays?
SUMO1 PPI mod: -5.6; LMPTP block: 0.2; Scp-1 inhibitor: -2.3; STEP block: -0.4; DNMT1 block: -2.4; HKDC1 inh: 1.3

Results for CCCCN1CC(=O)N2[C@@H]3c4cc(OC)ccc4OC[C@@H]3[C@H](C(=O)OCC)[C@]2(C)C1=O ?
SUMO1 PPI mod: -0.1; LMPTP block: -2.1; Scp-1 inhibitor: -4.8; STEP block: 1.2; DNMT1 block: -2.5; HKDC1 inh: -1.1

Results for COc1ccc(NC(=O)c2ccc(CNc3c(N4CCCC4)c(=O)c3=O)cc2)cc1Cl ?
SUMO1 PPI mod: 58.3*; LMPTP block: 3.6; Scp-1 inhibitor: -4.3; STEP block: 0.1; DNMT1 block: 0.8; HKDC1 inh: -8.9

How did COc1ccc(C(=O)N2CCC(C)(C(=O)O)C2)c(OC)c1 (centres undefined) do in these assays?
SUMO1 PPI mod: 1.3; LMPTP block: -0.8; STEP block: -2.9; DNMT1 block: 1.6

Results for CCN1/C(=C/C(C)=C/c2sc3ccccc3[n+]2CC)Sc2ccccc21 ?
SUMO1 PPI mod: 21.4; LMPTP block: 74.3*; Scp-1 inhibitor: -0.6; STEP block: 37.1; DNMT1 block: 12.8; HKDC1 inh: -1.6

How did O=S1(=O)N=C(N(Cc2cccs2)c2ccc(O)cc2)c2ccccc21 do in these assays?
SUMO1 PPI mod: 1.4; LMPTP block: 0.5; Scp-1 inhibitor: -7.0; STEP block: -1.4; DNMT1 block: -1.6; HKDC1 inh: -7.5

Results for O=C(N/N=C/c1cccc(OC(=O)c2ccc3c(c2)OCO3)c1)c1cncc(Br)c1 ?
SUMO1 PPI mod: -2.7; LMPTP block: -1.4; Scp-1 inhibitor: -2.1; STEP block: 1.5; DNMT1 block: 3.3; HKDC1 inh: -6.1

Results for O=C1/C(=C\c2cc(Cl)c(O)c(Cl)c2)SC(=S)N1Cc1ccccc1 ?
SUMO1 PPI mod: 36.8; LMPTP block: -0.3; Scp-1 inhibitor: 17.1; STEP block: -150.7; DNMT1 block: 59.4*; HKDC1 inh: 5.6

How did Cc1c(C(=O)N2CCN(S(=O)(=O)c3cc(F)ccc3F)CC2)oc2ccccc12 do in these assays?
SUMO1 PPI mod: 0.7; LMPTP block: 1.7; Scp-1 inhibitor: 9.5; STEP block: -0.4; DNMT1 block: -0.5; HKDC1 inh: 3.2

What do the screens show for `C#CCOCCOCCOCCNc1nc(N2CCN(C(=O)CCCCCCCCCCNC(=O)[C@H]([C@@H](C)CC)n3cc(CCCCCN)nn3)CC2)nc(N2CCN(C(=O)CCCCCCCCCCNC(=O)[C@H]([C@@H](C)CC)n3cc(CCCCN=C(N)N)nn3)CC2)n1`?
SUMO1 PPI mod: 78.6*; LMPTP block: 2.6; STEP block: 4.9; DNMT1 block: -129.7

What do the screens show for `c1cc(N2CCCCC2)nc(N2CCCCC2)n1`?
SUMO1 PPI mod: 2.6; LMPTP block: -0.9; Scp-1 inhibitor: -12.4; STEP block: -4.5; DNMT1 block: -0.2; HKDC1 inh: -9.2

How did CN(Cc1nc2ccc(F)cc2[nH]1)C(=O)C1CCC(=O)N(C2CC2)C1 (centres undefined) do in these assays?
SUMO1 PPI mod: 0.7; LMPTP block: 0.6; Scp-1 inhibitor: -4.5; STEP block: -1.6; DNMT1 block: -1.1; HKDC1 inh: 8.6
